Hits are enriched below; roughly 3.7% of the tested compounds scored in any of these assays.
KCNQ1 act: potentiates or activates the human KCNQ1 potassium channel; AID 2648; P51787; 310,000 tested, 0.35% active; CHO-K1 KCNQ1, thallium flux FluxOR fluorescence; hits give high values; B-score at 10 µM;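 active means fluorescence ratio B-score, a plate-corrected score, at least three library SD, with initial intensity B-score within 5 SD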
Target sequence (P51787 whole entry, looked up): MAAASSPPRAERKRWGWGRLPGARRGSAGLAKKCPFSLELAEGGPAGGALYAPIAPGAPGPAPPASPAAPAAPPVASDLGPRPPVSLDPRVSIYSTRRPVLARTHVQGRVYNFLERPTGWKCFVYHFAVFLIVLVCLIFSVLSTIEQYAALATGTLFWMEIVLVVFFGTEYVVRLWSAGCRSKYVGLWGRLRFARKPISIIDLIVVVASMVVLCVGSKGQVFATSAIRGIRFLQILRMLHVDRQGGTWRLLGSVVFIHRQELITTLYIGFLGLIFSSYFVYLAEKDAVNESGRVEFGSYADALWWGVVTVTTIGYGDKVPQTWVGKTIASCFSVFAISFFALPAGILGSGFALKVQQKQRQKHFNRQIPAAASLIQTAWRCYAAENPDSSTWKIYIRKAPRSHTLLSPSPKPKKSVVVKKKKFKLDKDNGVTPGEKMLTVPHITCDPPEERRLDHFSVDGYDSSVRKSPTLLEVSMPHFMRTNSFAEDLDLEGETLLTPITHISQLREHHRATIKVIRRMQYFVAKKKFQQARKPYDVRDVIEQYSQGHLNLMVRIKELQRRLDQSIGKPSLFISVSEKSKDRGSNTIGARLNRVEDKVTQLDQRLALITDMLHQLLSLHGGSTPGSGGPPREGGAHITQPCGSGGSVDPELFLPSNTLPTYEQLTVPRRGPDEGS
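System: Stable KCNQ1 CHO-K1 line | Incubation: 90 min dye loading and 20 min compound exposure, both at room temperature | Measure: Ratio B score | Medium: Assay buffer for compound exposure, DMSO matched across wells | Compound dosing: Single-concentration screen | Probe or stimulus: K+/Tl+ depolarizing stimulus | Measured by: Kinetic FluxOR fluorescence, 10 s baseline plus 110 s post-stimulus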
KCNK3 inh: human KCNK3 channel inhibition, primary screen | B-score at 10 µM | CHO-KCNK3 thallium flux, FluxOR fluorescence; hits give low values | 340,000 tested, 0.84% active | AID 602410;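 active means B-score under library mean minus 4 SD, starting fluorescence ratio at most library mean plus 5 SD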;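 further: more negative B-score means stronger inhibition of thallium flux through KCNK3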
Kir21 inh: Kir2.1 (mouse) channel inhibition; P35561; HEK293-Kir2.1, FluxOR thallium flux fluorescence; hits give low values; B-score at 10 µM; 310,000 tested, 0.85% active; AID 1672;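 active means fluorescence ratio B-score at or below minus 3 SD of library scores, with starting-brightness B-score within 2 SD, cut at about -4.2 in these data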;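 further: channel flux triggered by added potassium and thallium sulfate stimulus; B-score of peak minus minimum fluorescence over baseline after thallium stimulus; more negative B-score means stronger Kir2.1 block with less thallium influx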
hERG rescue: shields human hERG channel from block by proarrhythmic agents; Q12809; CHO-hERG, FluxOR thallium flux, dofetilide IC70 present; activation (rescue from dofetilide block), less the hit threshold, % at 10 µM; 310,000 tested, 0.51% active;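 active means activation above the mean of controls blocked by dofetilide plus 5 SD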;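 further: thallium influx through hERG after potassium depolarization seen as dye fluorescence rise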
KCNQ1 inh: inhibitors of human KCNQ1 potassium channel | CHO-K1 KCNQ1, FluxOR thallium flux fluorescence; hits give high values | P51787 | 310,000 tested, 1.3% active | B-score at 10 µM;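 active means compounds whose thallium flux B-score, printed positive for inhibition, exceeds three library SD while starting fluorescence stays within three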;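 further: channel opened by potassium depolarization with thallium stimulus after 20 min compound exposure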
KCNK9 block: blocks the human KCNK9 two-pore domain potassium channel | 310,000 tested, 1.2% active | B-score at 10 µM | HEK293 KCNK9, FluxOR thallium flux fluorescence; hits give low values | AID 488922;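 active means ratio B-score over 3 SD below the library mean, with starting fluorescence within 5 SD of its mean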;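 further: negative B-score means less thallium flux so channel inhibition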
An asterisk follows results filed as active.

Screening COc1cc(NC(=O)CN(C)S(=O)(=O)c2ccc3c(c2)CC(C)N3C(C)=O)cc(OC)c1OC (stereo unspecified) returned KCNQ1 act inactive, KCNK3 inh inactive, Kir21 inh 1.4, hERG rescue -7, KCNQ1 inh inactive and KCNK9 block inactive.
O=C(NCc1cccc(Cl)c1)C1CCN(S(=O)(=O)c2ccc(F)cc2)CC1 was read as KCNQ1 act inactive, KCNK3 inh inactive, Kir21 inh -0.71, hERG rescue -7, KCNQ1 inh inactive and KCNK9 block inactive.
For COc1ccc(C(C[N+](=O)[O-])c2c(C)[nH]n(-c3ccccc3)c2=O)cc1 (stereo unspecified) the results were KCNQ1 act inactive, KCNK3 inh inactive, Kir21 inh -8.7*, hERG rescue -17, KCNQ1 inh 7* and KCNK9 block inactive.
C=CCn1c(=S)[nH]c2nc3c(cc2c1=O)CCCC3 was read as KCNQ1 act 9*, KCNK3 inh inactive, Kir21 inh 0.77, hERG rescue 5.9*, KCNQ1 inh inactive and KCNK9 block inactive.
For CC1(C)Oc2ccc3ccc(=O)oc3c2/C(=C/Nc2cccc(O)c2)C1=O the results were KCNQ1 act inactive, KCNK3 inh inactive, Kir21 inh -2.3, hERG rescue -14, KCNQ1 inh 6* and KCNK9 block -6.7*.
C/C(=N\N(c1ccccc1)c1ccccc1)c1ccc(N)cc1 was read as KCNQ1 act inactive, KCNK3 inh inactive, Kir21 inh -0.29, hERG rescue -15, KCNQ1 inh inactive and KCNK9 block inactive.
`Clc1ccc(C[n+]2cc(-c3ccccc3)n3c2CCCCC3)c(Cl)c1` gave KCNQ1 act inactive, KCNK3 inh inactive, Kir21 inh -1.2, hERG rescue -21, KCNQ1 inh inactive and KCNK9 block inactive.
Cc1ccc(NC(=O)CN(C)C(=O)COC(=O)[C@@H](NC(=O)c2ccccc2F)C(C)C)cc1 was read as KCNK3 inh inactive.
`CCC(=O)c1ccc(OCC(O)CN2CCN(S(=O)(=O)c3ccc(NC(C)=O)cc3)CC2)cc1` (stereo unspecified) gave KCNQ1 act inactive, KCNK3 inh inactive, Kir21 inh 0.66, hERG rescue -9, KCNQ1 inh inactive and KCNK9 block inactive.
`COC(=O)CCc1c[nH]c2ccc([N+](=O)[O-])cc12` gave KCNK3 inh inactive.
For C=CCOC(=O)C1=C[C@H](c2csc3ccccc23)C[C@H](OCc2ccc(CO)cc2)O1 the results were KCNQ1 act inactive, KCNK3 inh inactive, Kir21 inh -1.3, hERG rescue -20, KCNQ1 inh 6* and KCNK9 block inactive.
COc1ccccc1OCC(O)Cn1c(=N)n(Cc2ccccc2)c2ccccc21 (stereo unspecified) was read as KCNQ1 act inactive, KCNK3 inh inactive, Kir21 inh -4.6*, hERG rescue -18, KCNQ1 inh inactive and KCNK9 block inactive.
`Nc1ccccc1Sc1ccc(C(=O)c2ccccc2C(=O)O)cc1[N+](=O)[O-]` gave KCNQ1 act inactive, KCNK3 inh inactive, Kir21 inh 0.66, hERG rescue -6, KCNQ1 inh inactive and KCNK9 block inactive.
O=C1C(Cl)=C(N2CCCCC2)C(=O)C(Cl)=C1c1cnc(N2CCCCC2)s1 was read as KCNQ1 act inactive, KCNK3 inh inactive, Kir21 inh -0.81, hERG rescue -3, KCNQ1 inh 7* and KCNK9 block inactive.
Screening CCCCN(CCCC)S(=O)(=O)c1ccc2oc(C(=O)N3CCOCC3)c(C)c2c1 returned KCNQ1 act inactive, KCNK3 inh inactive, Kir21 inh -4.8*, hERG rescue -10, KCNQ1 inh inactive and KCNK9 block inactive.
Screening CCC(=O)N(Cc1c(C)nn(-c2ccccc2)c1Cl)c1ccc(Cl)cc1 returned KCNQ1 act inactive, KCNK3 inh inactive, Kir21 inh -6.5, hERG rescue -13, KCNQ1 inh 6* and KCNK9 block inactive.
COc1cc([N+](=O)[O-])cc(/C=C2/SC(=S)N(Cc3ccccc3)C2=O)c1O was read as KCNQ1 act inactive, KCNK3 inh inactive, Kir21 inh -1.6, hERG rescue -10, KCNQ1 inh 9* and KCNK9 block inactive.
For COC(=O)c1cc(NC(=O)c2cccs2)ccc1N1CCOCC1 the results were KCNQ1 act inactive, KCNK3 inh inactive, Kir21 inh 0.77, hERG rescue -22, KCNQ1 inh inactive and KCNK9 block inactive.
`CN(C)CCn1c(=N)n(CC(O)c2ccc(Cl)c(Cl)c2)c2ccccc21` (stereo unspecified) gave KCNQ1 act inactive, KCNK3 inh inactive, Kir21 inh -6.9*, hERG rescue -17, KCNQ1 inh inactive and KCNK9 block inactive.
For O=C(c1ccccc1)c1ccc(OCC(O)CNCc2cccc(Cl)c2)cc1 (stereo unspecified) the results were KCNQ1 act inactive, KCNK3 inh inactive, Kir21 inh -8.4*, hERG rescue -17, KCNQ1 inh inactive and KCNK9 block inactive.
Screening CC1CN(c2ccccn2)C(C)CN1C(=S)Nc1ccccc1 (stereo unspecified) returned KCNK3 inh inactive.
CC(C)CCN(N=O)[C@@H](Cc1ccccc1)CN(N=O)[C@@H](Cc1ccccc1)CN(C)N=O was read as KCNQ1 act inactive, KCNK3 inh inactive, Kir21 inh 0.72, hERG rescue -16, KCNQ1 inh inactive and KCNK9 block inactive.
For CCC[C@@H]1CCCO[C@@](C(=O)NCc2ccc(S(C)(=O)=O)cc2)(C(F)(F)F)C1 the results were KCNQ1 act inactive, KCNK3 inh inactive, Kir21 inh 0.06, hERG rescue -3, KCNQ1 inh inactive and KCNK9 block inactive.
`CCOC(=O)c1c(NC(=O)COC(=O)c2nccnc2N)sc2c1CCC2` gave KCNK3 inh -11*.
For CN(C[C@H](Cc1ccccc1)N(C[C@H](Cc1ccccc1)N(CCC(C)(C)C)N=O)N=O)N=O the results were KCNQ1 act inactive, KCNK3 inh inactive, Kir21 inh -0.46, hERG rescue -12, KCNQ1 inh 8* and KCNK9 block inactive.
`O=C(COC(=O)c1ccc2c(c1)OCO2)Nc1nc(-c2ccccc2)cs1` gave KCNQ1 act inactive, KCNK3 inh inactive, Kir21 inh 0.94, hERG rescue -1, KCNQ1 inh inactive and KCNK9 block inactive.
Screening O=C(Cc1ccc(F)cc1)Nc1ccccc1Sc1ccccc1 returned KCNQ1 act inactive, KCNK3 inh inactive, Kir21 inh -6.3*, hERG rescue -3, KCNQ1 inh inactive and KCNK9 block inactive.
`O=C(CCC(=O)N1CCCC1)N1CCCC1` gave KCNQ1 act inactive, KCNK3 inh inactive, Kir21 inh 0.02, hERG rescue -7, KCNQ1 inh inactive and KCNK9 block inactive.

Bioassay records (PubChem)
